Apaf-1 act = human Apaf-1 activation; activity change, negative = activation, % at 20 µM; Apaf-1 apoptosome caspase-3 activation, DEVD-Rh110 fluorescence; active compounds read low; AID 489031; 0.31% of 330,000 active; O14727;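 active means activity change at or below -40% at 20 µM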
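System: Reconstituted apoptosome of Apaf-1, cytochrome c, caspase-9, procaspase-3 | Reagent: dATP, cytochrome c, and (Z-DEVD)2-Rh110 caspase-3 substrate | Times: 30 min compound preincubation and 50 min reaction, both room temperature | Detection: Caspase-3-released Rh110 fluorescence, 540 nm emission, 480 nm excitation | Measure: Caspase-3 activity via Apaf-1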
Rh110 interf act = counter-screen for Apaf-1 activators: fluorescence interference; shares compounds with Apaf-1 act; Rh110 fluorescence interference, quenched caspase reaction, Ex480/Em540; fluorescence interference (activity change), % at 20 µM, hits read low; 980 tested, under 10 active;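 active means mean activity change at or below -40% when tested at 20 µM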
Apaf-1 act conf = Apaf-1 (human) activation, single-dose confirmed. shares compounds with Apaf-1 act. reconstituted apoptosome caspase-3 activity, DEVD-Rh110 fluorescence; active compounds read low. activity change, negative = activation, % at 20 µM. 5% of 980 active;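 active means mean activity change at or below -40%, meaning activation of 40% or more, at 20 µM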
Fluor interf act = counter-screen for Apaf-1 activators: fluorescence interference, dose response | shares compounds with Apaf-1 act | fluorescence interference counterscreen, Apaf-1 activator assay | EC50, µM | 55 tested, under 10 active | AID 588592; call rule not given here
* hit, by the source's call; . = no result shown; + = active, no number. Not all results are given here.

SMILES	Apaf-1 act	Rh110 interf act	Apaf-1 act conf	others
COc1ccc(C(=O)N(C)C(C)c2ccon2)cc1OC1CCN(C(C)C)CC1 (stereo not given)	-314.8*	13.0	14.0
COc1ccc(/C=C/C(=O)Nc2cc(C)nn2-c2nc3ccccc3[nH]2)cc1	-56.2*	11.4	14.5
O=C(OCC(=O)N1CCCCC1)c1n[nH]c(=O)c2ccccc12	-571.6*	2.4	7.3
COCc1cc(=O)[nH]c(Sc2c(-c3ccccc3)c3ccc(Cl)cc3[nH]c2=O)n1	-49.5*	10.1	10.9
Cc1cc(C(=O)OCC(=O)Nc2ccccc2C#N)c(C)o1	-45.5*	-11.5	7.5
C=CCN(CC=C)Cc1c(O)ccc2c1oc(=O)c1ccccc12	46.8	.	.
COCCNC(=O)CN1C(=O)NC2(CCOc3ccccc32)C1=O (stereo not given)	45.7	.	.
O=C(NCCCN1CCOCC1)c1c(O)c2cc(Br)cc(Br)c2[nH]c1=O	-56.8*	-9.0	10.6
C[C@@H](CN1C2=NC[C@H](Cc3ccccc3)N2C[C@H]1Cc1ccc(O)cc1)NC(=O)CCC1CCCCC1	40.7	.	.
Nc1c(Br)cc(Br)cc1CNC1CCC(O)CC1 (stereo not given)	10.8	.	.
CCOc1ccccc1NC(=O)CCS(=O)(=O)c1ccc(Br)cc1	-219.8*	12.4	-128.1*	Fluor interf act=>100
CNC[C@H](Cc1cccc2ccccc12)NC[C@H](CCSC)NCC1CCC(C(C)(C)C)CC1 (stereo not given in full)	64.7	.	.
CCN(CC)CCN(C(=O)c1ccc(C(C)=O)cc1)c1nc2ccc(Cl)cc2s1	-328.6*	11.3	22.5
CCSc1ccc2c(c1)N(CCCN1CCN(C)CC1)c1ccccc1S2	56.8	.	.
CSc1ccc(CCNC(=O)c2cc(-c3ccccc3)c(N3CCOCC3)s2)cc1	-370.0*	6.8	16.6
O=C(c1ccc(-c2ccccc2Cl)o1)N1CCCC(C(F)(F)F)C1 (stereo not given)	41.4	.	.
Cc1[nH]n(-c2ccccc2)c(=O)c1C(C[N+](=O)[O-])c1ccc(Br)cc1 (stereo not given)	87.3	.	.
Oc1ccc(N=Cc2ccc(OCc3ccccc3)cc2)cc1	92.7	.	.
CC(C)(C)c1ccc(/C=C(\C#N)C(=O)Nc2ccccn2)cc1	-186.1*	2.2	20.8
COC(=O)c1ccccc1-c1ccc(C(c2c(C)[nH][nH]c2=O)c2c(C)[nH][nH]c2=O)o1	79.2	.	.
CC/C(=C(\c1ccccc1)c1ccc(OCCN(C)C)cc1)c1ccccc1	68.8	.	.
COC(=O)CCC(=O)OC1(C)C(=O)C2=CN(CCCCO)C(c3ccc(OC)cc3)=CC2=C(Br)C1=O (stereo not given)	80.2	.	.
CCOc1cccc(N(C(=O)C2COc3ccccc3O2)C(C(=O)NC2CCCCC2)c2ccc(O)cc2)c1 (stereo not given)	46.7	.	.
CN(CCO)c1cc(Sc2nc3ccccc3s2)c2nonc2c1[N+](=O)[O-]	51.8	.	.
Oc1ccc(/C=N/Nc2cc(N3CCCC3)nc(N3CCCC3)n2)cc1O	59.7	.	.
SMILES	Apaf-1 act	Rh110 interf act	Apaf-1 act conf	others
CC(=O)Nc1c(S(=O)(=O)c2ccccc2)c2nc3ccccc3nc2n1Cc1ccccc1	60.5	.	.
O=C(c1ccc([N+](=O)[O-])o1)N(Cc1nnc(-c2ccccc2Cl)o1)C1CC1	51.0	.	.
CC(=O)N1CCc2c(sc(NC(=O)c3cccc(N4C(=O)CCC4=O)c3)c2C(N)=O)C1	57.0	.	.
Cc1cccc(CNc2ncnc3ccc(-c4ccc5c(c4)OCCO5)cc23)c1	42.3	.	.
CCc1ccccc1OCC(=O)Nc1ccc(N2CCCC2)cc1C	42.7	.	.
Cc1cc(C)c2c(=O)c(/C=C3\NC(=S)NC3=O)coc2c1	-99.0*	9.6	-63.1*	Fluor interf act=>100
CC(=O)c1ccc(N2CCN(C(=O)CCN3C(=S)NC(C)(C)CC3C)CC2)cc1 (stereo not given)	-138.9*	6.6	15.5
C#CCOCCOCCOCCNc1nc(N2CCN(C(=O)CCCCCCCCCCNC(=O)Cn3cc(CCCCCN)nn3)CC2)nc(N2CCN(C(=O)CCCCCCCCCCNC(=O)[C@H](CO)n3cc(CCCCCN)nn3)CC2)n1	62.9	.	.
CCC1Nc2ncnc(N3CCN(c4ccccc4)CC3)c2N(Cc2ccccc2)C1=O (stereo not given)	60.3	.	.
CCc1cc2c(nc1CC)CCN(CC/C(C)=N/OC[C@H]1O[C@H](c3ccccc3)C=C[C@@H]1Oc1ccc(OC)cc1)C2	43.4	.	.
c1ccc(-c2c(-c3ccccc3)n(Cc3ccco3)c3ncnc(NCCCn4ccnc4)c23)cc1	41.6	.	.
COc1cccc(NC(=S)Nc2cccc3ccccc23)c1	93.8	.	.
CCC(=O)OCCNc1cc(Sc2nc3ccccc3s2)c2nonc2c1[N+](=O)[O-]	45.7	.	.
CCNc1ccccc1CP(=O)(c1ccccc1)c1ccccc1O (stereo not given)	86.5	.	.
COC(=O)C1=C(C)N(Cc2ccccc2)C(=NCc2cc(OC)c(OC)c(OC)c2)N[C@H]1c1ccc(Br)cc1	54.5	.	.
Cc1ccc(/C=N/NC(=O)C(C)NC(=O)c2ccccc2)cc1 (stereo not given)	41.2	.	.
COc1ccc(-c2nc(C(=O)NCC3CCCO3)cc3c2[nH]c2ccccc23)cc1 (stereo not given)	-224.4*	17.2	20.9
COc1ccc(/C(O)=C2/C(=O)C(=O)N(Cc3ccco3)C2c2cccs2)cc1 (stereo not given)	-63.6*	7.1	13.5
CCOc1ccc(OCC(=O)OCn2c(SC)nnc(C)c2=O)cc1	-75.9*	-1.8	3.0
CC(C)[C@H](N)C(=O)OCCOCn1cnc2c(=O)[nH]c(N)nc21	-6.6	.	.
O=C(O)c1cc(O)c2c(c1)[C@@H]([C@H]1c3cc(C(=O)O)cc(O)c3C(=O)c3c(O[C@@H]4O[C@H](CO)[C@@H](O)[C@H](O)[C@H]4O)cccc31)c1cccc(O[C@@H]3O[C@H](CO)[C@@H](O)[C@H](O)[C@H]3O)c1C2=O	98.7	.	.
O=C1N(c2ccccc2)c2ccccc2C1(Cc1ccncc1)Cc1ccncc1	5.4	.	.
c1ccc(CNc2nc(NCc3ccccc3)c3ccccc3n2)cc1	65.9	.	.
COc1ccc(OC)c(S(=O)(=O)Oc2ccc(N)c3ccccc23)c1	68.7	.	.
O=C(O)/C=C/C(=O)c1ccc(O)cc1	-83.5*	-0.5	0.4
SMILES	Apaf-1 act	Rh110 interf act	Apaf-1 act conf	others
CCOCCCNC(=O)COc1ccc(OC)cc1	-293.3*	11.9	11.9
COc1cc(NCCCCCCCN)c2ncccc2c1	94.7	.	.
COc1c(Cl)cc(Cl)cc1C(=O)Nc1ccccc1N1CCN(C(C)=O)CC1	-325.3*	-2.3	11.6
OCCN1CCN(CCCN2c3ccccc3Sc3ccc(C(F)(F)F)cc32)CC1	47.6	.	.
CC(C)c1nc(SCC(=O)c2c[nH]c3ccccc23)n[nH]1	-41.2*	0.6	5.8
COc1ccc(CNCC(O)(c2ccc(Cl)cc2)c2ccc(Cl)cc2)cc1OC	42.3	.	.
COc1ccccc1N=Nc1ccc(O)c2ncccc12	90.0	.	.
Cc1cccn2c(=O)c3cc(C(=O)NC4CCCCC4)c(=N)n(Cc4ccccc4)c3nc12	57.3	.	.
Oc1ccc(C[C@H]2CNCCN2CCCCC2CCCCC2)cc1	40.6	.	.
O=C(NCc1ccco1)Nc1ccc2nsnc2c1	59.0	.	.
O=C(COc1ccccc1)NCC(=O)NC1CCCCC1	-40.0*	3.4	9.3
Cc1ccc(-c2cc(C(=O)O)c3cc(Br)ccc3n2)s1	10.7	.	.
Oc1c(Br)cc(Br)cc1CNc1cccc2cccnc12	92.1	.	.
CCOC(=O)c1c2ccc(OCC(=O)NN)cc2n2ccccc12	41.6	.	.
CCOc1cc2[nH]c(=O)n(CCCCC(=O)NCc3ccco3)c(=O)c2cc1OCC	-190.1*	-2.1	8.0
O=c1[nH]c(CN2CCc3ccccc3C2)nc2ccccc12	64.7	.	.
COc1ccc(S(=O)(=O)Oc2ccc3cccc(N)c3c2)cc1	88.0	.	.

Assay outcomes: PubChem BioAssay, Sanford-Burnham Center for Chemical Genomics
